Screening results deposited in PubChem BioAssay by Broad Institute.
Only some compounds are listed: those with a hit (about 2.5% of all), similar ones and a draw of the others.
AF4-AF9 inh – inhibitors of AF4 peptide binding to AF9, primary screen, biochemical, AlphaScreen, biotin-AF4 peptide, FLAG-AF9, single point. Protein AF-9 (Homo sapiens), P42568. inhibition, % at 10 µM. 350,000 compounds, 0.47% hits. AID 651704, 2012;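 active means every replicate reaching a set inhibition limit, whatever the replicate mean, cut at about 25% in these data; inconclusive means mean inhibition reaches that limit but some replicates miss it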
Target sequence (P42568 whole entry, looked up): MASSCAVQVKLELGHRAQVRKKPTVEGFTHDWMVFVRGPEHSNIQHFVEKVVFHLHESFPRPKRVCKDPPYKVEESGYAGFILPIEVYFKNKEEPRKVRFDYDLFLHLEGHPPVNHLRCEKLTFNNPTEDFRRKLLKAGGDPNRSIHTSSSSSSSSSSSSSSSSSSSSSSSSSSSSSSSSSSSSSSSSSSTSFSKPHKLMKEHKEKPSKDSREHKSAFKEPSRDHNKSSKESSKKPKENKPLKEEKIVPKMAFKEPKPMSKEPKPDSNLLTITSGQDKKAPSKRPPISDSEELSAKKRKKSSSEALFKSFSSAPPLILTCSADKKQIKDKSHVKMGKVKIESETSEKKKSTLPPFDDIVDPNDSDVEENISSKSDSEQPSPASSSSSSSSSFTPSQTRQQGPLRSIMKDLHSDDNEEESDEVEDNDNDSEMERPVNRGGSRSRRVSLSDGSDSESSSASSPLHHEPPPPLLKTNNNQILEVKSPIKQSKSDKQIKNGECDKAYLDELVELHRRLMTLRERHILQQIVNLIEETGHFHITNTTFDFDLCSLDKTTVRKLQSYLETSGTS
N-glyco inh – increase of ERlucT glycosylation luciferase signal, primary screen, N-linked glycosylation inhibitor project, D54 ERlucT cells, luminescence, set 2. D54 ERlucT glycosylation luciferase reporter, 24 h; percent of 100 nM tunicamycin response. reporter increase, % at 12.5 µM. 360,000 compounds, 0.23% hits. AID 588692, 2011;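 active means mean luciferase reporter signal, scaled so untreated is 0 and the glycosylation-blocking control 100, at or above a set limit in every replicate; inconclusive means mean reaches the limit but not every replicate does; inactive means mean below the limit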;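 further: luciferase carries N-glycosylation sites so blocking glycosylation raises the light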
PAX8 reporter – inhibitors of PAX8-driven TPO luciferase reporter, primary screen, RMG-I cells, single concentration | SteadyGlo, 24 h | inhibition, % at 12.6 µM | 360,000 compounds, 1.2% hits;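 active means mean replicate inhibition at least 60% with every replicate also reaching 60%; inconclusive means only one of the two criteria is met; inactive means mean below 60% and not all replicates reaching 60%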;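 further: luciferase light reporting Pax8 driven TPO promoter activity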
FN deposition inh – inhibitors of fibronectin matrix deposition, primary screen, AH1F cells, Alexa488-fibronectin fluorescence, plate reader; AH1F fibroblasts, overnight; inhibition, % at 12.6 µM; 350,000 compounds, 0.086% hits; AID 743247, 2014;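 active means mean inhibition across replicates of 30% or more, regardless of how many single replicates reach that level; inconclusive means mean under 30% yet at least half of replicates reach 30%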
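Material: AH1F fibroblast monolayer depositing Alexa488-labelled fibronectin into matrix | Input: 10000 AH1F cells/well | Medium: DMEM plus 2% serum, read in PBS | Reagent: Alexa488-fibronectin, 24 nM final in well | Compound dosing: One dose per compound, pinned | Schedule: 1 h adhesion, overnight exposure | Measured by: Fluorescence at 485 nm excitation, 525 nm emission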
EWS-Fli inh – EWS/Fli-driven NR0B1 reporter inhibitors, primary screen, A673 cells, NR0B1 luciferase, luminescence, MLPCN library; viability-normalised; inhibition, % at 12.6 µM; 350,000 compounds, 0.67% hits; AID 651661, 2012;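 active means mean inhibition of at least 50% after viability correction, with every replicate also passing that limit; inconclusive means mean reaches 50% but only one of two replicates passes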;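 further: firefly luciferase signal divided by Alamar Blue viability fluorescence both relative to DMSO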
Env fusion inh – inhibitors of HIV-1 Env-driven cell-cell fusion, primary screen, HeLa-JRFL effector, CEM21 target cells, luciferase; inhibition, % at 12.3 µM; 360,000 compounds, 1.1% hits; AID 651610, 2012;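 active means mean replicate inhibition score of at least 50 and every replicate individually at or above 50; inconclusive means only one of the two criteria met; inactive means mean below 50 and not all replicates reaching 50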
DNA binder FP – DNA binders by acridine orange displacement, dose response, counter-screen for EWS/Fli inhibitor project, biochemical, fluorescence polarization, cherry-pick; AC35, µM (titrated, usually from 68 µM); shares compounds with EWS-Fli inh; 640 compounds, 2% hits; salmon sperm DNA acridine orange fluorescence polarization;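 active means fitted curve reaches a 35% signal fall AC35 below twice the sample's top valid tested dose, actives reach about 48 µM in these data; inactive means the rest, including activity in the rising direction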;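 further: lower polarization ratio signals compound binding to DNA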
Each line names hits and unclear results; the compound was inactive in the other large screens (follow-up assays come after a bar, where shown); ! = not confirmed by another sample; [ ] = dose if it differs, or a comment.

Cc1cc(C)cc(N=c2c([N+](=O)[O-])nn(-c3ccc4c(c3)OCCO4)n2O)c1	PAX8 reporter 100, Env fusion inh 65
CO[C@H]1CN(C)C(=O)c2ccc(NC(=O)c3ccc(-c4ccccc4)cc3)cc2OC[C@H](C)NC[C@H]1C	PAX8 reporter inconclusive, EWS-Fli inh 83 (no result: N-glyco inh) | DNA binder FP inactive
CCOc1cc(-c2cc(-c3ccc(N)cc3)nc(N)c2C#N)ccc1O	none (no result: AF4-AF9 inh, PAX8 reporter, FN deposition inh, EWS-Fli inh, Env fusion inh)
O=C(N[C@H]1CC[C@@H](CCNS(=O)(=O)c2ccc(F)cc2)O[C@H]1CO)c1cccc(F)c1	none (no result: N-glyco inh, PAX8 reporter, FN deposition inh)
CC1CCCN(S(=O)(=O)c2ccc3[nH]c(=O)cc(C(=O)NCCCN4CCCCCC4)c3c2)C1 (stereo not drawn)	none
COc1ccccc1NS(=O)(=O)c1cc(NC(=O)c2cc3ccccc3oc2=O)ccc1C	EWS-Fli inh 82 (no result: FN deposition inh) | DNA binder FP inactive
Cc1noc(C)c1NC(=O)N(C)C[C@@H]1Oc2ccc(NC(=O)C3CCCCC3)cc2C(=O)N([C@H](C)CO)C[C@@H]1C	none (no result: N-glyco inh, PAX8 reporter, FN deposition inh)
COc1ccc(C=NNc2nc3ccccc3s2)cc1	EWS-Fli inh 66 | DNA binder FP inactive
Cn1c(=O)oc2cc(S(=O)(=O)N3CCCC3)ccc21	Env fusion inh 62
CC(=O)n1cc(N(C(=O)CCl)c2ccc([N+](=O)[O-])cc2)c2ccccc21	EWS-Fli inh 56
O=C(C[C@@H]1C=C[C@@H](NC(=O)C2CCC2)[C@@H](CO)O1)NCC1CC1	none (no result: N-glyco inh)
COc1ccc(S(=O)(=O)N(C)C[C@@H]2Oc3ccc(NC(=O)Nc4ccc(F)cc4)cc3C(=O)N([C@H](C)CO)C[C@H]2C)cc1	none (no result: N-glyco inh, PAX8 reporter, FN deposition inh, Env fusion inh)
CC(C)(C)[S@](=O)N1Cc2cc(C(=O)NCC(F)(F)F)nc(-c3cccc(-c4cccc(F)c4)c3)c2[C@@H]1CCO	EWS-Fli inh 55 (no result: N-glyco inh) | DNA binder FP inactive
Cc1ccc(S(=O)(=O)N2C[C@H](O)COC[C@H]3O[C@@H](CC(=O)NCc4ccc(Cl)c(Cl)c4)CC[C@@H]32)cc1	PAX8 reporter 75 (no result: N-glyco inh, Env fusion inh)
CCNC(=O)c1cc2c(c(-c3cccc(-c4cccc(OC)c4)c3)n1)[C@H](CCO)N([S@@](=O)C(C)(C)C)C2	EWS-Fli inh 63 (no result: N-glyco inh) | DNA binder FP inactive
CO[C@H]1CN(C)C(=O)c2cc(NC(=O)c3ccc(Oc4ccccc4)cc3)ccc2OC[C@H](C)NC[C@@H]1C	EWS-Fli inh 58 (no result: AF4-AF9 inh, N-glyco inh) | DNA binder FP inactive
Nc1nnn(CC(=O)N/N=C/c2cccc3ccccc23)n1	none (no result: AF4-AF9 inh, PAX8 reporter, FN deposition inh, EWS-Fli inh, Env fusion inh)
COc1ccc2c3c(n(C)c2c1)[C@@H](CO)N(C(=O)Nc1ccccc1F)CC31CN(C(=O)c2ccccc2)C1	none (no result: N-glyco inh, PAX8 reporter, FN deposition inh, Env fusion inh)
COCCNC(=O)c1cc2c(c(-c3cccc(-c4cccc(OC)c4)c3)n1)[C@H](CCO)N(S(=O)C(C)(C)C)C2 (stereo partly drawn)	none
Cc1ccc(C)c(-c2cc(C(=O)Nc3sc(C)c(C)c3C(N)=O)c3ccccc3n2)c1	Env fusion inh 88.5 (no result: AF4-AF9 inh, PAX8 reporter, FN deposition inh, EWS-Fli inh)
C[C@H]1CN([C@@H](C)CO)C(=O)Cc2cc(NS(=O)(=O)c3ccc(Cl)cc3)ccc2O[C@@H]1CN(C)Cc1ccc(Oc2ccccc2)cc1	EWS-Fli inh 60 (no result: N-glyco inh)
Cc1cccc(S(=O)(=O)N2[C@@H]3CNC[C@H]2C3c2ccc(-c3ccncc3)cc2)c1 (stereo partly drawn)	EWS-Fli inh 65! (no result: N-glyco inh, Env fusion inh)
C[C@@H]1CN([C@H](C)CO)C(=O)Cc2cc(NC(=O)CCN3CCOCC3)ccc2O[C@H]1CN(C)Cc1ccc(C(F)(F)F)cc1	none (no result: N-glyco inh, FN deposition inh)
C[C@@H]1CN([C@@H](C)CO)C(=O)c2cccc(NC(=O)Nc3ccccc3)c2O[C@@H]1CN(C)Cc1ccc(-c2ccccc2)cc1	EWS-Fli inh 78 (no result: N-glyco inh, FN deposition inh) | DNA binder FP inactive
CCc1noc(C)c1C(=O)OC(C)C(=O)c1c(C)[nH]c2ccccc12 (stereo not drawn)	none (no result: Env fusion inh)
COc1ccc(C(=O)c2ccc(Cl)cc2)cc1	none (no result: AF4-AF9 inh, PAX8 reporter, FN deposition inh, EWS-Fli inh, Env fusion inh)
O=C(CCN1CCCCC1)NCC[C@H]1CC[C@H](NC(=O)C2CC2)[C@H](CO)O1	none (no result: N-glyco inh, FN deposition inh)
C[C@@H]1CN([C@H](C)CO)C(=O)c2cc(C#CCN(C)C)cnc2O[C@H]1CN(C)Cc1ccc(-c2ccccc2)cc1	AF4-AF9 inh 27, EWS-Fli inh 54 (no result: N-glyco inh, PAX8 reporter, FN deposition inh) | DNA binder FP inactive
CCCC#Cc1ccc2c(c1)O[C@@H](CN(C)S(=O)(=O)c1cccc(F)c1)[C@@H](C)CN([C@@H](C)CO)S2(=O)=O	Env fusion inh 60[16.7 µM] (no result: N-glyco inh, PAX8 reporter, FN deposition inh)
C(=N\Nc1nc2ccccc2s1)/c1ccccn1	PAX8 reporter 88, EWS-Fli inh 80 (no result: N-glyco inh) | DNA binder FP inactive
CCCC[n+]1ccn(-c2nc3ccccc3nc2[N-]S(=O)(=O)c2ccc(C)cc2)c1	none (no result: PAX8 reporter, FN deposition inh, Env fusion inh)
COc1ccc(-c2cc(C)no2)cc1S(=O)(=O)Nc1ccccc1	N-glyco inh 44.8
N#C[C@H]1[C@@H](c2ccccc2/C=C/c2ccccc2)[C@@H](CO)N1S(=O)(=O)c1cccc(F)c1	Env fusion inh 58[16.7 µM] (no result: N-glyco inh)
CC(C)(C)c1ccc(C(=O)O/N=C(\N)c2ccccn2)cc1	PAX8 reporter 70, EWS-Fli inh 75
COc1ccc(N2CCN(c3nc(=S)n(-c4ccccc4)c(C)c3C(C)=O)CC2)cc1	none (no result: AF4-AF9 inh, PAX8 reporter, FN deposition inh, EWS-Fli inh, Env fusion inh)
COc1ccc(S(=O)(=O)N2CC(C(=O)O)Oc3ccccc32)cc1 (stereo not drawn)	none
CCCn1nnc(NC(=S)NC(=O)C(C)(C)C)n1	EWS-Fli inh 87 (no result: FN deposition inh) | DNA binder FP inactive
CN(CCc1ccccc1)C(=O)c1ccc(NC(=O)Cc2ccc(NC(=O)C3CCN(C(=O)C4CC4)CC3)cc2)cc1	AF4-AF9 inh inconclusive (no result: Env fusion inh)
Cc1ccc(S(=O)(=O)Nc2ccc3c(c2)C(=O)N([C@@H](C)CO)C[C@@H](C)[C@H](CN(C)C)OCCCC[C@H](C)O3)cc1	none (no result: N-glyco inh)
CN(C)CCOc1ccc(-c2c(-c3ccsc3)sc3ccccc23)cc1	none
O=[N+]([O-])c1c(Nc2cccc(O)c2)cc(Cl)c2nonc12	PAX8 reporter 111.7, FN deposition inh 35.0, EWS-Fli inh 59.4
C[C@@H]1CCCCO[C@@H](CN(C)CC2CCCCC2)[C@@H](C)CN([C@@H](C)CO)C(=O)c2cc(NS(=O)(=O)c3ccc(F)cc3)ccc2O1	PAX8 reporter 72 (no result: N-glyco inh, FN deposition inh)
NC(=O)CC(NC(=O)Cc1ccc(Br)cc1)c1ccc(N2CCCCCCC2)c([N+](=O)[O-])c1 (stereo not drawn)	Env fusion inh inconclusive
COC(=O)c1cc(NC2c3ncccc3C(=O)N2Cc2ccccc2)cc(C(=O)OC)c1 (stereo not drawn)	none (no result: PAX8 reporter, FN deposition inh, Env fusion inh)
